In paper PMC9148379 (Alzheimer's & Dementia, 2021):
Like-named read-outs stand apart in the source and are kept apart here.

Experiments:
[1] = cited from earlier work
[2] = cited from earlier work; for time from which levels in whole blood at RT started declining: different assays than used in this study
[3] = Experiment 8: aliquot freeze-thawing; assay type: in vitro ADME, human; details: EDTA plasma; for impact of sample freeze–thawing (up to four cycles) on values: six Aβ assays
Method in brief: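 Human EDTA plasma subjected to repeated freeze–thaw was compared with reference aliquots (centrifuged 1800 × g at room temperature after 30 min standing at room temperature, aliquoted immediately, stored at −80°C). Each value was normalized to its reference as %recovery, and the group median per condition was taken. A median change >10% was deemed relevant. GFAP was measured with the pre-commercial Simoa Neurology 4-Plex E kit.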

[4] = Experiment 7: two-week intermediate storage in the fridge; assay type: in vitro ADME, human; details: EDTA plasma, 2 weeks at −20°C before −80°C; six Aβ assays
[5] = assay type: in vitro ADME, human; details: EDTA whole blood, Simoa N3PA
[6] = cited from earlier work; remark: listed apart in the source

| Substance | time from which levels in separated plasma decline at RT [1] [h] | time from which levels in whole blood at RT started declining ([2]; ref 33) [h] | time from which levels in whole blood at RT started declining ([2]; ref 36) [h] | impact of sample freeze–thawing (up to four cycles) on values [3] | decrease of values after two‐week intermittent storage at −20°C [4] | time for which t‐tau was stable prior to centrifugation ([2]; other t‐tau assays) | median recovery, tubes held at RT for 3 hours pending centrifugation ([5]; 3 hours) [%] | median recovery, tubes held at RT for 24 hours pending centrifugation ([5]; 24 hours) [%] | median recovery after four additional freeze–thaw cycles, other biomarkers ([3]; GFAP by Simoa N4PE) [%] | change at the second freeze–thaw cycle ([3]; Simoa N4PE) | plasma levels at freeze–thaw cycle 4 [6] |
| --- | --- | --- | --- | --- | --- | --- | --- | --- | --- | --- | --- |
| Aβ40: endogenous amyloid beta 40 peptide measured in blood as Alzheimer's disease biomarker | 8 | 1 | 48 | did not impact | did not | – | – | – | – | – | – |
| Aβ42: endogenous amyloid beta 42 peptide measured in blood as Alzheimer's disease biomarker | 6 | 1 | 6 | did not impact | did not | – | – | – | – | – | – |
| total tau [t‐tau] | – | – | – | – | – | up to 6 hours | 83 | 49 | – | – | – |
| glial fibrillary acidic protein [GFAP] | – | – | – | – | – | – | – | – | 113 | no change | remained stable |
